# Measurements collected from several papers.
# Each line is one published result; the experiments were not run side by side.
# Target: Dual specificity tyrosine-phosphorylation-regulated kinase 1B (DYRK1B, Homo sapiens, UniProt Q9Y463)
Compound,test,conditions,quantity,value
CC/C(=N\NC(=O)NCc1cccc(O)c1)c1ccc(O)c(C)c1O,"enzyme activity, inhibitor",0.1 µM,inhibition,-5.1%
O=C(O)c1ccc2c(c1)nc(NCc1ccccc1)c1ccncc12,"enzyme activity, inhibitor, radiometric",1 µM,remaining activity,112%
CCCS(=O)(=O)Nc1ccc(F)c(C(=O)c2c[nH]c3ncc(-c4ccc(Cl)cc4)cc23)c1F,"enzyme activity, inhibitor",1 µM,inhibition,< 20%
COc1cc2ncnc(Nc3ccc(Oc4ccccc4)cc3C)c2cc1OC,"enzyme activity, inhibitor",1 µM,inhibition,0%
O=C(O)c1ccc2c(c1)nc(NCCc1cccc(F)c1)c1ncncc12,"enzyme activity, inhibitor, radiometric",1 µM,remaining activity,117%
CC(=O)N1CCC(c2ccc(C(=O)NC(=N)N)cc2C(F)(F)F)CC1,"cell-free assay, competition with immobilised ligand",1 µM,remaining binding,45%
CS(=O)(=O)Nc1cccc(-c2csc(NC(=O)CSc3nc4nccnc4c(=O)n3CCc3ccccc3)n2)c1,"enzyme activity, inhibitor",10 µM,inhibition,0%
Cc1c(C(=O)O)cc(-c2ccc(C3CCNCC3)cc2)c2ccc(-c3ccc(C(F)(F)F)cc3)cc12,"cell-free assay, competition with immobilised ligand",1 µM,remaining binding,74%
O=C(O)c1ccc2c(c1)nc(Nc1cccc(F)c1)c1ncncc12,"enzyme activity, inhibitor, radiometric",1 µM,remaining activity,30%
CSc1cccnc1N1CCN(Cc2nc3ccccc3[nH]2)CC1,"cell-free assay, competition with immobilised ligand",1 µM,remaining binding,91%
O=C(O)c1ccc2c(c1)nc(NCc1ccccc1)c1ncncc12,"enzyme activity, inhibitor, radiometric",1 µM,remaining activity,124%
CN(C)C(=O)Cn1cc(-c2nc([C@@](C)(c3ccc(-c4cnc(N)nc4)cc3)C3CC3)no2)cn1,"cell-free assay, competition with immobilised ligand",1 µM,remaining binding,98%
Cc1cc(NC(=O)c2cccc3cc(-c4cccc5[nH]nc(N)c45)ccc23)ccc1F,"enzyme activity, inhibitor",0.1 µM,activity vs control,95%
O=C1NC(c2ccccn2)Sc2ccccc21 (stereo not drawn),"cell-free assay, competition with immobilised ligand",1 µM,remaining binding,100%
Cn1cncc1C1=CN(c2ncnc3[nH]cnc23)CCS1,"enzyme activity, inhibitor, radiometric",2 µM,inhibition,95.3%
